This note sets out measurements from ChEMBL document CHEMBL4819117, “Probing cytochrome P450 (CYP) bioactivation with chloromethylindoline bioprecursors derived from the duocarmycin family of compounds” (Bioorg Med Chem, 2021).

Each structure is given as a SMILES string.

In data set [1] the test system is CHO. The data set is described as follows: Antiproliferative activity against wild type chinese hamster CHO cells deficit in CYPs assessed as inhibition of cell growth after 96 hrs by MTT assay. It counts as functional, cell-based. The following applies: Cricetulus griseus. Put shortly: (§1)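 Cells kept as monolayers at 37 °C in 5% CO2: EJ-138 and RT112 in RPMI 1640 with 10% FBS, sodium pyruvate and 2 mM L-glutamine; CHO and CHO-1A1 in DMEM. Compounds were taken from DMSO stocks into medium over 0.001–100 μM, with final DMSO ≤0.1%. Exposure lasted 96 h, then MTT read-out. IC50 values are mean ± SD of at least three independent assays.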
(In general: Tetrazolium dyes change colour on reduction, which living cells bring about.)

Data set [2] concerns CHO. The data set is described as follows: Antiproliferative activity against chinese hamster CHO cells transfected with CYP1A1 assessed as inhibition of cell growth after 96 hrs by MTT assay. The data set is classed as functional, cell-based. The following applies: Cricetulus griseus. The method, boiled down: as §1
Data set [3] has as its system EJ. The data set is described as follows: Antiproliferative activity against human EJ138 cells assessed as inhibition of cell growth preincubated for 1 hr with human CYP1A1 expressing bactosomes measured after 96 hrs by MTT assay. The data set is classed as functional, cell-based. The method, boiled down: (§2)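 Compound (50 μM) incubated 1 h at 37 °C with 20 pmol CYP bactosomes (CYP null, 1A1, 1A2, 1B1 or 3A4) in 2 mM NADPH, 1 mM MgCl₂, Tris-HCl pH 7.4. Metabolites were extracted with acetonitrile, centrifuged, and the supernatant dried and taken up in DMSO. EJ138 cells were exposed 96 h and growth read by MTT assay.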

In data set [4] the test system is EJ. The data set can be described thus: Antiproliferative activity against human EJ138 cells assessed as inhibition of cell growth preincubated for 1 hr with human CYP1A2 expressing bactosomes measured after 96 hrs by MTT assay. It counts as functional, cell-based. The method, boiled down:
as §2

For data set [5], the system named is EJ. The data set can be described thus: Antiproliferative activity against human EJ138 cells assessed as inhibition of cell growth preincubated for 1 hr with human CYP3A4 expressing bactosomes measured after 96 hrs by MTT assay. The data set is classed as functional, cell-based. The method, boiled down:
as §2

A short description of data set [6]: Drug metabolism in Wistar rat liver microsomes assessed as CYP-mediated metabolite M16 formation at 0.5 to 23.5 uM prewarmed for 5 mins followed by NADPH addition and measured after 30 mins by HPLC-fluorescence detector analysis. It counts as ADME. The following applies: 35 min, dose 0.5-23.5 µM.
The test system of data set [7] is EJ. The data set can be described thus: Potentiation factor, ratio of IC50 for antiproliferative activity against human EJ138 cells preincubated for 1 hr with CYP null bactosomes to IC50 for antiproliferative activity against human EJ138 cells preincubated for 1 hr with human CYP1A1 expressing bactosomes. It counts as functional. Put shortly:
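Potentiation factor = IC₅₀ in EJ138 given control (CYP null) bactosome extract ÷ IC₅₀ with the named CYP isoform extract. Extracts came from 1 h, 37 °C incubations of 50 μM compound with 20 pmol bactosomes plus 2 mM NADPH, 1 mM MgCl₂, Tris-HCl pH 7.4. Cells were exposed 96 h and read by MTT.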

Data set [8] deals with T1, Cytochrome P450 1A1 (Homo sapiens, UniProt P04798).
T1 sequence (P04798 whole entry): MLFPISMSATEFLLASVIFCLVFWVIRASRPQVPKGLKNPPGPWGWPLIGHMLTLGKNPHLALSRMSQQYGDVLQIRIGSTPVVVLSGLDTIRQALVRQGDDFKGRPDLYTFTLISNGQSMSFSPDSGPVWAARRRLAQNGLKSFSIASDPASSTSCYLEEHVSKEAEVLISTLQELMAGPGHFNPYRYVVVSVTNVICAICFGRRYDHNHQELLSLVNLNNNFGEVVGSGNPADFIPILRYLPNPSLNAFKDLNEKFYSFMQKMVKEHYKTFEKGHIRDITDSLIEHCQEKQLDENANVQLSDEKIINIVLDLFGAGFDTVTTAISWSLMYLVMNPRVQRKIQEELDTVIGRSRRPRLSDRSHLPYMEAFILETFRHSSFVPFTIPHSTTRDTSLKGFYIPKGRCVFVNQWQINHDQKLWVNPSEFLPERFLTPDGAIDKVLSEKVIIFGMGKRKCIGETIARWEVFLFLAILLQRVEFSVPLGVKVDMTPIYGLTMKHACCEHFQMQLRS
The data set can be described thus: Drug metabolism assessed as human CYP1A1 expressed in bactosomes assessed as metabolite M2 with m/z 357.1 formation measured after 1 hr by LC-MS analysis. It counts as ADME. The following applies: recombinant enzyme.

Data set [9] addresses T1, Cytochrome P450 1A1. The data set is described as follows: Drug metabolism assessed as human CYP1A1 expressed in bactosomes assessed as (3-(chloromethyl)-6-hydroxyindolin-1-yl)(5-methoxy-1H-indol-2-yl)methanone formation measured after 1 hr by LC-MS analysis. The following applies: recombinant enzyme. The data set is classed as ADME.
The target in the next data set is T2, Cytochrome P450 1A2 (Homo sapiens, UniProt P05177).
T2 sequence (P05177 whole entry): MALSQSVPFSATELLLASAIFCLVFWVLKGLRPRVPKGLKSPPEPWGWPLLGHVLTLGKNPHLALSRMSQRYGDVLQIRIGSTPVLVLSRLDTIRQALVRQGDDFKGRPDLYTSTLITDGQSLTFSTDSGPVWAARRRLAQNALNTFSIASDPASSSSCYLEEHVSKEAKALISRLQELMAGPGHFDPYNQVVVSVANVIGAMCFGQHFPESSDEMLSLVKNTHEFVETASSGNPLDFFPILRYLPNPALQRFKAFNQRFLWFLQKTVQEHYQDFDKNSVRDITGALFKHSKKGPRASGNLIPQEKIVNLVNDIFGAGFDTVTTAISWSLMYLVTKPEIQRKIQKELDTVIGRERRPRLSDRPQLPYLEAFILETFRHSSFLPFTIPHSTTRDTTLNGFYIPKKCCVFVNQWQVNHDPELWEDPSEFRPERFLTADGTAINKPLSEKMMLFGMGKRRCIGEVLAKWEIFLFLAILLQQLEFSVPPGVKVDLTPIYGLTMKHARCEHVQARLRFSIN
The data set is described as follows: Drug metabolism assessed as human CYP1A2 expressed in bactosomes assessed as (3-(chloromethyl)-6-hydroxyindolin-1-yl)(5-methoxy-1H-indol-2-yl)methanone formation measured after 1 hr by LC-MS analysis. It counts as ADME. The following applies: recombinant enzyme.

For data set [10], the target named is T1, Cytochrome P450 1A1. The data set is described as follows: Drug metabolism assessed as recombinant human CYP1A1-mediated metabolite M3 with m/z 339.1 formation at 50 uM incubated for 1 hr in presence of reconstituted protein system by LC-MS analysis. The data set is classed as ADME. The following applies: recombinant enzyme. The method, boiled down:
(§3)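 Substrate (50 μM) incubated at 37 °C with human recombinant CYP1A1 in a reconstituted system: NADPH cytochrome P450 reductase, freshly prepared DLPC (240 μM), 100 mM potassium phosphate pH 7.4. Reaction was started with NADPH (1 mM final) and aliquots quenched into dichloromethane over 60 min. Metabolites were profiled by HPLC with photodiode array and ESI⁺ quadrupole MS.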

The target of data set [11] is T1, Cytochrome P450 1A1. The data set is described as follows: Drug metabolism assessed as recombinant human CYP1A1-mediated metabolite M5 with m/z 355.1 formation at 50 uM incubated for 1 hr in presence of reconstituted protein system by LC-MS analysis. It counts as ADME. The following applies: recombinant enzyme. The method, boiled down: as §3
Data set [12] has as its target T1, Cytochrome P450 1A1. The data set is described as follows: Drug metabolism assessed as recombinant human CYP1A1-mediated metabolite M6 with m/z 373.1 formation at 50 uM incubated for 1 hr in presence of reconstituted protein system by LC-MS analysis. It counts as ADME. The following applies: recombinant enzyme. The method, boiled down: as §3
Data set [13] is described as follows: Drug metabolism in Wistar rat liver microsomes assessed as CYP-mediated metabolite M22 formation at 0.5 to 23.5 uM prewarmed for 5 mins followed by NADPH addition and measured after 30 mins by HPLC-fluorescence detector analysis. The following applies: 35 min, dose 0.5-23.5 µM. It counts as ADME. In general terms: Liver microsomes are a subcellular fraction often used to study metabolism.

In a further data set the test system is Cytochrome P450. The data set is described as follows: Drug metabolism in human liver microsomes assessed as CYP-mediated metabolite M23 formation at 0.5 to 23.5 uM prewarmed for 5 mins followed by NADPH addition and measured after 30 mins by HPLC-fluorescence detector analysis. The data set is classed as ADME. The following applies: 35 min, dose 0.5-23.5 µM.

Regarding `COc1ccc2[nH]c(C(=O)N3CC(CCl)c4ccccc43)cc2c1` (stereo not given), the IC50 (as a rule, the concentration that gives 50% inhibition) with CHO [1] worked out at 11400 nM; in the data set with CHO [2], 1200 nM; in the data set on EJ [3], 2500 nM; in the data set with EJ [4], 1900 nM; in the data set on EJ [5] it was 19800 nM. Besides, the Drug metabolism entry is given as “Metabolite_Detected” in [6]; “Metabolite_Detected” on Cytochrome P450 1A1 [8]; “Metabolite_Notdetected” at Cytochrome P450 1A1 [9]; “Metabolite_Notdetected” on Cytochrome P450 1A2; “Metabolite_Detected” on Cytochrome P450 1A1 [10]; “Metabolite_Detected” on Cytochrome P450 1A1 [11]. For the same compound, the Drug metabolism result (at Cytochrome P450 1A1 [12]; in data set [13]; in the data set with Cytochrome P450) was “Metabolite_Detected” throughout. Further, the “Ratio IC50” value in the data set on EJ [7] amounted to 6.9.
